Experiments:
Adenosine receptor A2b = target: T1, Adenosine receptor A2b (Homo sapiens, UniProt P29275); assay: Displacement of [3H]-ZM241385 from human A2B receptor expressed in HEK293 cell membranes
T1 sequence (P29275 whole entry): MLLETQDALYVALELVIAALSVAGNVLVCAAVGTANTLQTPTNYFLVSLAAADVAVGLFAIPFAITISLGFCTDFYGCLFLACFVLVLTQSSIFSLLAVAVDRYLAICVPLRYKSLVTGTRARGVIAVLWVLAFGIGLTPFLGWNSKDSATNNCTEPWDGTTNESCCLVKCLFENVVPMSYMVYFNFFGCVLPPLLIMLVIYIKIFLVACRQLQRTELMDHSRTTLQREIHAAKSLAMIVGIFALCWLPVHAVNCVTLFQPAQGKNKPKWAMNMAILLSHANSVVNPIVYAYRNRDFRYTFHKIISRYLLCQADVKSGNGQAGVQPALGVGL
Method in brief: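 Membranes from HEK cells expressing A2B; binding sites labeled with 3H-ZM241385 at 14 nM and displaced competitively.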

Adenosine receptor A1 = target: T2, Adenosine receptor A1 (Homo sapiens, UniProt P30542); assay: Displacement of [3H]-CPX from human A1 receptor expressed in CHO cell membranes
T2 sequence (P30542 whole entry): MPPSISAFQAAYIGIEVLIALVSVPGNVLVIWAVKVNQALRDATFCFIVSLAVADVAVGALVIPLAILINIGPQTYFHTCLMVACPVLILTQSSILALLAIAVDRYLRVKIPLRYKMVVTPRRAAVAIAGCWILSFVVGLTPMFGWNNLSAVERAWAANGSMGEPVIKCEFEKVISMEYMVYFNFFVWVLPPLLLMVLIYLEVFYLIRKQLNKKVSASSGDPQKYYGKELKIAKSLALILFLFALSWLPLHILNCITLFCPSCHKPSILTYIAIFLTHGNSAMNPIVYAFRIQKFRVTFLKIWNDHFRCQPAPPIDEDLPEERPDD
Method in brief: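 Competitive binding on membranes prepared from A1-expressing CHO cells, radioligand 3H-CPX at 0.5 nM.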

Adenosine receptor A2a = Adenosine receptor A2a (Homo sapiens, UniProt P29274); assay: Displacement of [3H]ZM241385 from human A2A receptor expressed in HEK293 cell membranes
Adenosine receptor A2a, sequence (P29274 whole entry): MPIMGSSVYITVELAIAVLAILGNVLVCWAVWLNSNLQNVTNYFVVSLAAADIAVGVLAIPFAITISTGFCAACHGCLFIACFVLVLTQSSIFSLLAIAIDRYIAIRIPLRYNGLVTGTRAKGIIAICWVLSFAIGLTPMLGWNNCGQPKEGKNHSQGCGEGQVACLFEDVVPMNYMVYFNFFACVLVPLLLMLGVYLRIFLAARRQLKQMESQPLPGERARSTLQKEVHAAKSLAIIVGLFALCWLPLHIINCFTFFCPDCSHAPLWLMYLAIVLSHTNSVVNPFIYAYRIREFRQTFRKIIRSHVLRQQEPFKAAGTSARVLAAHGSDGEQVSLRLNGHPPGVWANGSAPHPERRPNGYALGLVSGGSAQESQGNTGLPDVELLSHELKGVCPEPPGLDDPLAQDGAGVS
Method in brief: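 A2A affinity by competition with 3H-ZM241385 (2 nM) for binding sites in membranes from HEK-A2A cells.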

Adenosine receptor A3 = target: T3, Adenosine receptor A3 (Homo sapiens, UniProt P0DMS8); assay: Displacement of [125I]-AB-MECA from human A3 receptor expressed in CHO cells; assay type: cell-based
T3 sequence (P0DMS8 whole entry): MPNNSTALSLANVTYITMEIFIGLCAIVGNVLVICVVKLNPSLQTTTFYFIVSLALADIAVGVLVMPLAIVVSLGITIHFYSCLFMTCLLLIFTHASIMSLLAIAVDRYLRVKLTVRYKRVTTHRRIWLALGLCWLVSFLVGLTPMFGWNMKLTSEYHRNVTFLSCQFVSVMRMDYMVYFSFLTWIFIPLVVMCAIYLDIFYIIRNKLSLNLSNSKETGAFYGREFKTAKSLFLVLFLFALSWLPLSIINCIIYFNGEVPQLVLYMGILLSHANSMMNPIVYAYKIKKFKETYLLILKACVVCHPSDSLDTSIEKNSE
Method in brief: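 A3 binding: competition for sites labeled by 125I-AB-MECA using CHO cells expressing the A3 receptor.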

Homo sapiens [1] = organism: Homo sapiens; assay: Selectivity for human A2B receptor over human A1 receptor
Homo sapiens [2] = organism: Homo sapiens; assay: Selectivity for human A2B receptor over human A2A receptor
Homo sapiens [3] = organism: Homo sapiens; assay: Selectivity for human A2B receptor over human A3 receptor

Structure (SMILES) | Ki (Adenosine receptor A2b) | Ki (Adenosine receptor A1) | Ki (Adenosine receptor A2a) | Ki (Adenosine receptor A3) | Ratio Ki (Homo sapiens [1]) | Ratio Ki (Homo sapiens [2]) | Ratio Ki (Homo sapiens [3])
CC(C)Cn1c(=O)[nH]c2nc(-c3cnn(Cc4noc(-c5ccc(C(F)(F)F)cc5)n4)c3)[nH]c2c1=O | 0.014 µM | > 6 µM | > 5 µM | > 9 µM | > 400 | > 350 | > 650
CC(C)Cn1c(=O)[nH]c2nc(-c3cnn(Cc4ccccc4)c3)[nH]c2c1=O | 0.013 µM | > 6 µM | > 5 µM | 1.1 µM | > 460 | > 380 | 90
CCn1c(=O)[nH]c2nc(-c3cnn(Cc4cccc(F)c4)c3)[nH]c2c1=O | 0.073 µM | > 6 µM | > 5 µM | 2.12 µM | > 80 | > 70 | 30
CC(C)Cn1c(=O)[nH]c2nc(-c3cnn(Cc4cc(-c5ccccc5)on4)c3)[nH]c2c1=O | 0.012 µM | > 6 µM | > 5 µM | > 9 µM | > 500 | > 410 | > 750
O=c1[nH]c2nc(-c3cnn(Cc4cccc(F)c4)c3)[nH]c2c(=O)n1CC1CC1 | 0.005 µM | 0.21 µM | 0.1 µM | – | 42 | 20 | –
O=c1[nH]c2nc(-c3cnn(Cc4noc(-c5ccc(Cl)cc5)n4)c3)[nH]c2c(=O)n1CC1CC1 | 0.048 µM | > 6 µM | > 5 µM | > 9 µM | > 120 | > 100 | > 190
CCn1c(=O)[nH]c2nc(-c3cnn(Cc4cccc(C(F)(F)F)c4)c3)[nH]c2c1=O | 0.006 µM | > 6 µM | > 5 µM | > 9 µM | > 1000 | > 830 | > 1500
CCCn1c(=O)[nH]c2nc(-c3cnn(Cc4cccc(C(F)(F)F)c4)c3)[nH]c2c1=O | 0.008 µM | > 6 µM | > 5 µM | 0.7 µM | > 750 | > 620 | 80
CCCCn1c(=O)[nH]c(=O)c2[nH]c(-c3cnn(Cc4ccccc4)c3)nc21 | > 6 µM | – | – | – | – | – | –
CCCCn1c(=O)[nH]c2nc(-c3cnn(Cc4ccccc4)c3)[nH]c2c1=O | 0.034 µM | 5.1 µM | 3.4 µM | 0.11 µM | 150 | 100 | 3
CCCCn1c(=O)[nH]c2nc(-c3cnn(Cc4cccc(F)c4)c3)[nH]c2c1=O | 0.018 µM | 4.2 µM | > 5 µM | 0.27 µM | 230 | > 280 | 15
CCCCn1c(=O)[nH]c2nc(-c3cnn(Cc4cccc(C(F)(F)F)c4)c3)[nH]c2c1=O | 0.03 µM | > 6 µM | > 5 µM | > 9 µM | > 200 | > 170 | > 300
O=c1[nH]c2nc(-c3cnn(Cc4ccccc4)c3)[nH]c2c(=O)n1Cc1ccccc1 | > 6 µM | – | – | – | – | – | –
CCCn1c(=O)[nH]c2nc(-c3cnn(Cc4ccccc4)c3)[nH]c2c1=O | 0.013 µM | 1.6 µM | > 5 µM | 0.12 µM | 120 | > 380 | 10
CCCn1c(=O)c2[nH]c(-c3cnn(Cc4noc(-c5ccccc5)n4)c3)nc2n(CCC)c1=O | – | – | – | – | 50 | 85 | 30
CCCn1c(=O)[nH]c(=O)c2[nH]c(-c3cnn(Cc4ccccc4)c3)nc21 | > 6 µM | – | – | – | – | – | –
CCCn1c(=O)[nH]c2nc(-c3cnn(Cc4cc(-c5ccc(Cl)cc5)on4)c3)[nH]c2c1=O | 0.17 µM | > 6 µM | > 5 µM | – | > 30 | > 30 | –

Structure (SMILES) | Ki (Adenosine receptor A2b) | Ki (Adenosine receptor A1) | Ki (Adenosine receptor A2a) | Ki (Adenosine receptor A3) | Ratio Ki (Homo sapiens [1]) | Ratio Ki (Homo sapiens [2]) | Ratio Ki (Homo sapiens [3])
O=c1[nH]c(=O)n(Cc2ccccc2)c2nc(-c3cnn(Cc4ccccc4)c3)[nH]c12 | > 6 µM | – | – | – | – | – | –
CCCn1c(=O)c2[nH]c(-c3cnn(Cc4cccc(F)c4)c3)nc2n(CCC)c1=O | – | – | – | 0.058 µM | 13 | 18 | 4
O=c1[nH]c2nc(-c3cnn(Cc4ccccc4)c3)[nH]c2c(=O)n1CC1CC1 | 0.006 µM | 3.29 µM | 2.76 µM | 0.18 µM | 550 | 460 | 30
CC(C)Cn1c(=O)[nH]c(=O)c2[nH]c(-c3cnn(Cc4ccccc4)c3)nc21 | > 6 µM | – | – | – | – | – | –
O=c1[nH]c2nc(-c3cnn(Cc4cccc(C(F)(F)F)c4)c3)[nH]c2c(=O)n1CC1CC1 | 0.003 µM | > 6 µM | > 5 µM | 1 µM | > 2000 | > 1600 | 300
O=c1[nH]c2nc(-c3cnn(Cc4cc(-c5ccc(C(F)(F)F)cc5)on4)c3)[nH]c2c(=O)n1CC1CC1 | 0.015 µM | > 6 µM | > 5 µM | > 9 µM | > 400 | > 300 | > 600
CCCn1c(=O)[nH]c2nc(-c3cnn(Cc4cc(-c5ccccc5)on4)c3)[nH]c2c1=O | 0.022 µM | > 6 µM | > 5 µM | > 9 µM | > 270 | > 230 | > 400
CCCn1c(=O)c2[nH]c(-c3cnn(Cc4cc(-c5ccccc5)on4)c3)nc2n(CCC)c1=O | – | – | – | – | 110 | 30 | 130
CCCn1c(=O)[nH]c2nc(-c3cnn(Cc4noc(-c5ccc(C(F)(F)F)cc5)n4)c3)[nH]c2c1=O | 0.015 µM | 1.4 µM | > 5 µM | > 9 µM | 90 | > 300 | > 600
CCCCn1c(=O)[nH]c2nc(-c3cnn(Cc4noc(-c5ccc(Cl)cc5)n4)c3)[nH]c2c1=O | 0.023 µM | > 6 µM | > 5 µM | > 9 µM | > 260 | > 210 | > 400
CCCn1c(=O)c2[nH]c(-c3cnn(Cc4ccccc4)c3)nc2n(CCC)c1=O | – | – | – | – | 7 | 26 | 16
CCCn1c(=O)[nH]c2nc(-c3cnn(Cc4cccc(F)c4)c3)[nH]c2c1=O | 0.011 µM | 1.8 µM | 1.73 µM | 0.16 µM | 160 | 160 | 15
CCCn1c(=O)[nH]c2nc(-c3cnn(Cc4noc(-c5ccc(Cl)cc5)n4)c3)[nH]c2c1=O | 0.007 µM | > 6 µM | > 5 µM | > 9 µM | > 850 | > 700 | > 1280
CCn1c(=O)[nH]c2nc(-c3cnn(Cc4ccccc4)c3)[nH]c2c1=O | 0.037 µM | 5.6 µM | 3.8 µM | 1.5 µM | 150 | 100 | 40
Cn1c(=O)[nH]c(=O)c2[nH]c(-c3cnn(Cc4ccccc4)c3)nc21 | > 6 µM | – | – | – | – | – | –
CCCn1c(=O)c2[nH]c(-c3cnn(Cc4cccc(C(F)(F)F)c4)c3)nc2n(CCC)c1=O | – | 0.16 µM | – | 0.14 µM | 12 | 27 | 10
CCn1c(=O)[nH]c(=O)c2[nH]c(-c3cnn(Cc4ccccc4)c3)nc21 | > 6 µM | – | – | – | – | – | –

Reference: ChEMBL document CHEMBL1141482, “Selective, high affinity A(2B) adenosine receptor antagonists: N-1 monosubstituted 8-(pyrazol-4-yl)xanthines” (Bioorg Med Chem Lett, 2008)
